Measurements collected from several papers.
Protocols differ between the studies behind these lines. pIC50, pKd: −log10 of the molar value.
EGFR L858R/T790M: Epidermal growth factor receptor (EGFR, Homo sapiens, UniProt P00533, L858R/T790M)
EGFR: Epidermal growth factor receptor (EGFR, Homo sapiens, UniProt P00533)

`COC(=O)[C@]12CCC(C)(C)C[C@H]1[C@H]1C(=O)C=C3[C@@]4(C)C=C(C#N)C(=O)C(C)(C)[C@@H]4CC[C@@]3(C)[C@]1(C)CC2` gave a pKd of 5.96 (EGFR L858R/T790M; binding; MST).
`C=CC(=O)Nc1cc(Nc2ncc(C(=O)OC(C)C)c(-c3cn(C)c4ccccc34)n2)c(OC)cc1N(C)CCN(C)C` has a pIC50 of 9.22 (EGFR L858R/T790M; enzyme activity; inhibitor).
`O=C(CCn1c(=O)ccc2ccccc21)N1CCOCC1` has a pIC50 of 7.28 (EGFR; enzyme activity; inhibitor).
With `CC(C)=CCc1c(O)c(O)c2oc3c(O)ccc(O)c3c(=O)c2c1CC=C(C)C` the pKd was 4.72 (EGFR; binding; SPR).
The pIC50 of `COc1ccc2[nH]c(C(=O)Nc3nc(CC(=O)O)cs3)cc2c1` is reported as 5.76 (EGFR; enzyme activity; inhibitor; ELISA).
The pIC50 of `Cc1c(Cc2ccccc2)c(=O)oc2c(C)c(OCC(=O)NN=Cc3ccc([N+](=O)[O-])cc3)ccc12` is reported as 6.50 (EGFR; enzyme activity; inhibitor; ATP luminescence).
The pIC50 of `Cc1ncc(CN2CCN(Cc3ccccn3)CC2)c2cc(C(=O)c3ccc4c(c3)OCCO4)oc12` is reported as 8.49 (EGFR L858R/T790M; enzyme activity; inhibitor; ADP detection).
`C=CC(=O)N1CC[C@@H](Oc2nc(Nc3ccc(N4CCC(N5CCN(C)CC5)CC4)cc3)c(C(N)=O)nc2CC)C1` has a pIC50 of 8.92 (EGFR L858R/T790M; enzyme activity; inhibitor).
The pIC50 of `Cc1ncc(CN2CCc3ccccc3C2)c2cc(C(=O)c3ccc4c(c3)OCCO4)oc12` is reported as 7.96 (EGFR L858R/T790M; enzyme activity; inhibitor; ADP detection).
With `O=C(O)Cc1csc(NC(=O)c2cc3ccccc3[nH]2)n1` the pIC50 was 6.21 (EGFR; enzyme activity; inhibitor; ELISA).
`CCc1c(C)c2ccc(OCC(=O)NN=Cc3ccc([N+](=O)[O-])cc3)cc2oc1=O` has a pIC50 of 6.38 (EGFR; enzyme activity; inhibitor; ATP luminescence).
The pIC50 of `Cc1ccc2c(-c3cc4c(CN5CCN(Cc6ccccn6)CC5)cnc(C)c4o3)cc(=O)oc2c1` is reported as 7.91 (EGFR L858R/T790M; enzyme activity; inhibitor; ADP detection).
